This note sets out measurements from ChEMBL document CHEMBL2169867, “Novel β-amino acid derivatives as inhibitors of cathepsin A” (J Med Chem, 2012).

SMILES strings stand for the structures.

The target of series [1] is T1, Lysosomal protective protein (Homo sapiens, UniProt P10619).
T1 sequence (P10619 whole entry): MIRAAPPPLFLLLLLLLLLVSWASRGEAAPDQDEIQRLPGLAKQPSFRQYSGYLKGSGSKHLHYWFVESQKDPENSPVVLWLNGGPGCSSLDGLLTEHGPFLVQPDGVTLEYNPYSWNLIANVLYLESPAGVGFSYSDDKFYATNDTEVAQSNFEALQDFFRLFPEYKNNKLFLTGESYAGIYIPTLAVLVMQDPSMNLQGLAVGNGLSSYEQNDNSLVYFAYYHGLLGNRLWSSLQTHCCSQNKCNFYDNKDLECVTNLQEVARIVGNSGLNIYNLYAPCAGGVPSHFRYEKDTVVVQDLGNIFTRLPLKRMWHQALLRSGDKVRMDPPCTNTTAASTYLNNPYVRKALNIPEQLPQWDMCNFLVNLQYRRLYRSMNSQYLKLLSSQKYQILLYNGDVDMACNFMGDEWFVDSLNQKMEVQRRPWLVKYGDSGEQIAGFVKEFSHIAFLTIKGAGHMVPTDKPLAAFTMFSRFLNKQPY
Nature of the series: Inhibition of human recombinant Myc-His10-tagged cathepsin A expressed in baculovirus infected Sf9 cells using BodipyFL labeled bradykinin as substrate incubated for 15 mins prior to substrate addition measured after 15 mins by fluorimetric analysis.

The target in another series is CYP3A4 (Homo sapiens, UniProt P08684). Nature of the series: Induction of CYP3A4 relative to control. The class given is ADME. The note with it: human.
Series [2] concerns the target Cathepsin A (Homo sapiens). The series is described as follows: Inhibition of cathepsin A.
The next series concerns the target Neprilysin (Homo sapiens, UniProt P08473). The series is described as follows: Inhibition of human recombinant NEP using Mca-RPPGFSAFK(Dnp)-OH as substrate incubated for 15 mins prior to substrate addition measured after 20 to 30 mins by fluorimetric analysis. In short, it runs like this: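 Recombinant human NEP and inhibitor preincubated 15 min at room temperature in reaction buffer, then substrate added. Fluorescence read after 20-30 min at room temperature. % inhibition and IC50 calculated against internal high and low controls.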

A short description of series [3]: Permeability across human Caco2 cells. It is filed as ADME, cell-based. The settings on record: Caco-2, read-out: permeability. Background: Passage across Caco-2 layers is used to estimate intestinal permeability.

Sequence of Neprilysin (P08473 whole entry): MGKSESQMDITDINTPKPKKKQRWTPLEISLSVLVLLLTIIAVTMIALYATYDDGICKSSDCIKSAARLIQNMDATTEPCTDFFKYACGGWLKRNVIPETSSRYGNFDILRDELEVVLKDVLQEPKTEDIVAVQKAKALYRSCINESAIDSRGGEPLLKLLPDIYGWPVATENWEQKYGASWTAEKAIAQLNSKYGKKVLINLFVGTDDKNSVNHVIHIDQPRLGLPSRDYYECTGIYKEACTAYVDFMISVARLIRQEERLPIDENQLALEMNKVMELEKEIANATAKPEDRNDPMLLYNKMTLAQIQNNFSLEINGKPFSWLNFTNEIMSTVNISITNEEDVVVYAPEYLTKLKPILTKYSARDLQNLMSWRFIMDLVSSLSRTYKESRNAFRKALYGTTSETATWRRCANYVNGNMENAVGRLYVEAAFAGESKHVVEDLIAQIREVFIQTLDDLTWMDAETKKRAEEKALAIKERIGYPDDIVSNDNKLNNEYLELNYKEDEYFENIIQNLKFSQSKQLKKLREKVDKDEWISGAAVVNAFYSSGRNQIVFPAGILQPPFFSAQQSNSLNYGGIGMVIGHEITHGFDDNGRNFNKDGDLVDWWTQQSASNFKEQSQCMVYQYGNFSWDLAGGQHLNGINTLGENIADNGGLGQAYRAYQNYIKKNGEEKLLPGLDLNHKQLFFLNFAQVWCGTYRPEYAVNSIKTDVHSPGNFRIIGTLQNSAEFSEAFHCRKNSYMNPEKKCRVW
Sequence of CYP3A4 (P08684 whole entry): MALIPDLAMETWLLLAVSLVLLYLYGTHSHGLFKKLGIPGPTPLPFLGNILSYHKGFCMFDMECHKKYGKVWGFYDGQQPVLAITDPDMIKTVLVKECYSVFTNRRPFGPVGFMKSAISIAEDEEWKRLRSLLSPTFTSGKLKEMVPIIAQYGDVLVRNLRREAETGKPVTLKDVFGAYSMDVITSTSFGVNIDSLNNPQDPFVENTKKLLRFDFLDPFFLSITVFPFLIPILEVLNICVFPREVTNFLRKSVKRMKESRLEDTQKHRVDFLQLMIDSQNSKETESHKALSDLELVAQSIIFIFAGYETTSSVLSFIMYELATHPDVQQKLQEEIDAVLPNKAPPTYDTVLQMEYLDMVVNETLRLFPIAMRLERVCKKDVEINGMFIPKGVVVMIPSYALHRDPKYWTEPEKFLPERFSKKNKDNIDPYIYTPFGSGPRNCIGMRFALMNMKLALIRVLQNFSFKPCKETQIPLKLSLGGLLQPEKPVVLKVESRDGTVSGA

Take `O=C(O)CC(NC(=O)c1cc(=O)n(-c2ccccc2)[nH]1)c1ccc(Oc2ccccc2)cc1` (racemic): in series [1], the IC50 came to 200 nM.
On to `Cc1ccccc1[C@H](CC(=O)O)NC(=O)c1cc(OC[C@@H](O)C(C)(C)C)n(-c2ccccc2F)n1`, for which the IC50 in series [1] stood at 10 nM.
Take `CCOc1cc(C(=O)N[C@@H](CC(=O)O)c2ccccc2C)nn1-c1ccccc1F`: at CYP3A4, the Emax amounted to 51%. For the same compound, the IC50 in series [2] and in series [1] was 15 nM in each case.
In the case of `Cc1ccc(F)cc1C(CC(=O)O)NC(=O)c1cc(=O)n(-c2ccccc2F)[nH]1` (racemic), the IC50 in series [1] was 76 nM.
`O=C(O)CC(NC(=O)c1cc(=O)n(-c2ccccc2F)[nH]1)c1ccccc1` (racemic): in series [1], the IC50 was found to be 226 nM.
In the case of `Cc1cccc([C@H](CC(=O)O)NC(=O)c2cc(=O)n(-c3ccccc3F)[nH]2)c1`, in series [1], the IC50 was 252 nM.
In the case of `COc1cn(-c2ccccc2)nc1C(=O)N[C@@H](CC(=O)O)c1ccccc1C`, the IC50 in series [1] worked out at 100 nM.
On the same count and under the same terms, for `Cc1ccc(C)c(-n2[nH]c(C(=O)NC(CC(=O)O)c3ccc(-c4ccccc4)cc3)cc2=O)c1` (racemic) the value was 803 nM.
On the same count and under the same terms, to `Cc1ccccc1[C@H](CC(=O)O)NC(=O)c1cc(=O)n(-c2ccccc2Cl)[nH]1` belongs 57 nM; to `O=C(O)C[C@H](NC(=O)c1cc(=O)n(-c2ccccc2F)[nH]1)c1ccccc1C(F)(F)F`, 375 nM.
Take `Cc1ccc(C)c(-n2[nH]c(C(=O)NC(CC(=O)O)c3ccc(F)cc3)cc2=O)c1` (racemic): in series [1], the IC50 came to 5380 nM.
On the same count and under the same terms, for `Cc1ccccc1[C@H](CC(=O)O)NC(=O)c1cc(=O)n(-c2ccccc2)[nH]1` the value was 70 nM.
For the compound `Cc1ccccc1[C@H](CC(=O)O)NC(=O)c1cc(=O)n(-c2ccc(F)cc2)[nH]1`, in series [1], the IC50 is 87 nM.
For `O=C(O)CC(NC(=O)c1cc(=O)n(-c2ccc(Cl)cc2)[nH]1)c1cc(Cl)ccc1Cl` (racemic), the figures for the IC50 (on Neprilysin; in series [1]) were 300 nM and above 30000 nM, respectively.
For `Cc1ccccc1[C@H](CC(=O)O)NC(=O)c1nn(-c2ccccc2)cc1O`, the IC50 in series [1] was 110 nM.
For `CC(C)(C)[C@H](O)COc1cc(C(=O)N[C@@H](CC(=O)O)c2ccc(Cl)cc2Cl)nn1-c1ccccc1F`, the IC50 in series [1] amounted to 70 nM.
For `Cc1ccccc1[C@H](CC(=O)O)NC(=O)c1cc(OCC2CC2)n(-c2ccccc2F)n1`, on CYP3A4, the Emax turned out to be 72%. The figures for the IC50 (in series [2]; at Neprilysin; in series [1]) were 15 nM, 27000 nM and 15 nM, respectively.
In the case of `Cc1ccccc1[C@H](CC(=O)O)NC(=O)c1cc(=O)n(-c2cccc(Cl)c2)[nH]1`, the IC50 in series [1] was determined as 102 nM.
On to `O=C(O)CC(NC(=O)c1cc(=O)n(-c2ccccc2F)[nH]1)c1ccc(-c2ccc(F)cc2)cc1` (racemic), for which the IC50 in series [1] was 25 nM.
Consider `Cc1ccccc1[C@H](CC(=O)O)NC(=O)c1cc(OCC(=O)C(C)(C)C)n(-c2ccccc2F)n1`, for which the IC50 in series [1] was determined as 3 nM. For the same compound, the Papp in series [3] was above 2 ×10⁻⁶ cm/s.
For the compound `Cc1ccccc1[C@H](CC(=O)O)NC(=O)c1cc(=O)n(-c2cccc(F)c2)[nH]1`, the IC50 in series [1] worked out at 59 nM.
As for `CC(C)(C)C(=O)COc1cc(C(=O)N[C@@H](CC(=O)O)c2ccc(Cl)cc2Cl)nn1-c1ccccc1F`, the IC50 in series [1] was found to be 60 nM. Also, the Papp in series [3] is above 2 ×10⁻⁶ cm/s.
As to `Cc1ccccc1[C@@H](CC(=O)O)NC(=O)c1cc(=O)n(-c2ccccc2)[nH]1`, in series [1], the IC50 was found to be 7800 nM.
Take `Cc1ccc([C@H](CC(=O)O)NC(=O)c2cc(=O)n(-c3ccccc3F)[nH]2)cc1`: the IC50 in series [1] was 274 nM.
On to `O=C(O)CC(NC(=O)c1cc(=O)n(-c2ccccc2)[nH]1)c1cccc(Cl)c1Cl` (racemic), for which the IC50 at Neprilysin is below 60 nM; in series [1], 100 nM.
Regarding `O=C(O)CC(NC(=O)c1cc(=O)n(-c2ccc(F)cc2F)[nH]1)c1cccc(Cl)c1Cl` (racemic), the IC50 in series [1] is 120 nM.
With `COc1ccccc1[C@H](CC(=O)O)NC(=O)c1cc(=O)n(-c2ccccc2F)[nH]1`, the 50% inhibitory concentration (IC50) in series [1] was found to be 357 nM.
For `COc1c(F)c(C(=O)N[C@@H](CC(=O)O)c2ccccc2C)nn1-c1ccccc1F`, the IC50 in series [1] came to 30 nM.
As for `COc1c(Cl)c(C(=O)N[C@@H](CC(=O)O)c2ccccc2C)nn1-c1ccccc1F`, in series [1], the IC50 was 110 nM.

The IC50 is the concentration that gives 50% inhibition. One may read the Emax as the greatest response seen or fitted, relative to the assay's reference.
